Data: ChEMBL document CHEMBL3526138, “Excretion and metabolism of milnacipran in humans after oral administration of milnacipran hydrochloride” (Drug Metab Dispos, 2012)

What was measured:
Plasma [1] = experiment: Plasma concentration in human treated with [14C]-labeled milnacipran hydrochloride at 100 mg, po measured at 1 hr by HPLC analysis; assay type: ADME, organism-based; settings: in vivo
Outline: (§1)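 Single oral 100 mg [14C] milnacipran hydrochloride in healthy men; blood taken into chilled K3EDTA tubes, plasma spun at ≥2,500 g for 10 min at 4°C and stored at -80°C. Pooled timepoint plasma was extracted and run on phenyl-hexyl HPLC, with 0.5-min fractions counted by LSC. Peak concentration = % of chromatogram radioactivity × pool radioactivity (ng equivalent of milnacipran/mL).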

[2] = Drug excretion in human urine treated with [14C]-labeled milnacipran hydrochloride at 100 mg, po up to 4 hrs by HPLC analysis; assay type: ADME, organism-based; settings: in vivo
Outline: (§2)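 Healthy male subjects, single oral 100 mg [14C] milnacipran hydrochloride (1 μCi/mg) after breakfast; urine pooled by interval and kept at -80°C. Urine injected directly (200 µL) onto phenyl-hexyl HPLC, 35°C, gradient ammonium acetate pH 5/methanol at 1 mL/min, with radioactivity flow detection. Metabolite excretion = net peak radioactivity (% of chromatogram, background-subtracted) × urine radioactivity excreted (% of dose); four subjects without emesis, mean.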

Plasma [3] = experiment: Plasma concentration in human treated with [14C]-labeled milnacipran hydrochloride at 100 mg, po measured at 4 hrs by HPLC analysis; assay type: ADME, organism-based; settings: in vivo; outline: as §1
Plasma [4] = experiment: Plasma concentration in human treated with [14C]-labeled milnacipran hydrochloride at 100 mg, po measured at 3 hrs by HPLC analysis; assay type: ADME, organism-based; settings: in vivo; outline: as §1
Plasma [5] = experiment: Plasma concentration in human treated with [14C]-labeled milnacipran hydrochloride at 100 mg, po measured at 1.5 hrs by HPLC analysis; assay type: ADME, organism-based; settings: in vivo; outline: as §1
[6] = Drug excretion in human urine treated with [14C]-labeled milnacipran hydrochloride at 100 mg, po after 24 to 48 hrs by HPLC analysis; assay type: ADME, organism-based; settings: in vivo; outline: as §2
Plasma [7] = experiment: Plasma concentration in human treated with [14C]-labeled milnacipran hydrochloride at 100 mg, po measured at 6 hrs by HPLC analysis; assay type: ADME, organism-based; settings: in vivo; outline: as §1
Plasma [8] = experiment: Plasma concentration in human treated with [14C]-labeled milnacipran hydrochloride at 100 mg, po measured at 0.5 hrs by HPLC analysis; assay type: ADME, organism-based; settings: in vivo; outline: as §1
[9] = Retention time in human urine treated with [14C]-labeled milnacipran hydrochloride at 100 mg, po by HPLC analysis; assay type: ADME, organism-based; settings: in vivo
Outline: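 Urine from subjects given oral 100 mg [14C] milnacipran hydrochloride was run on a Luna phenyl-hexyl column (250 x 4.6 mm) with guard column at 35°C. Elution used a gradient of ammonium acetate pH 5/water/methanol at 1 mL/min, with in-line radioactivity flow detection and UV at 220 nm.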

Plasma [10] = experiment: Plasma concentration in human treated with [14C]-labeled milnacipran hydrochloride at 100 mg, po measured at 2 hrs by HPLC analysis; assay type: ADME, organism-based; settings: in vivo; outline: as §1
[11] = Drug excretion in human urine treated with [14C]-labeled milnacipran hydrochloride at 100 mg, po after 72 to 96 hrs by HPLC analysis; assay type: ADME, organism-based; settings: in vivo; outline: as §2
[12] = Drug excretion in human urine treated with [14C]-labeled milnacipran hydrochloride at 100 mg, po after 12 to 24 hrs by HPLC analysis; assay type: ADME, organism-based; settings: in vivo; outline: as §2
[13] = Drug excretion in human urine treated with [14C]-labeled milnacipran hydrochloride at 100 mg, po after 8 to 12 hrs by HPLC analysis; assay type: ADME, organism-based; settings: in vivo; outline: as §2
[14] = Drug excretion in human urine treated with [14C]-labeled milnacipran hydrochloride at 100 mg, po after 0 to 96 hrs by HPLC analysis; assay type: ADME, organism-based; settings: in vivo
Plasma [15] = experiment: Plasma concentration in human treated with [14C]-labeled milnacipran hydrochloride at 100 mg, po measured at 12 hrs by HPLC analysis; assay type: ADME, organism-based; settings: in vivo; outline: as §1
[16] = Drug excretion in human urine treated with [14C]-labeled milnacipran hydrochloride at 100 mg, po after 4 to 8 hrs by HPLC analysis; assay type: ADME, organism-based; settings: in vivo; outline: as §2
[17] = Drug excretion in human urine treated with [14C]-labeled milnacipran hydrochloride at 100 mg, po after 48 to 72 hrs by HPLC analysis; assay type: ADME, organism-based; settings: in vivo; outline: as §2
[18] = Drug excretion in mouse urine at 100 mg/kg, po; assay type: ADME, organism-based; set-up: dose 100 mg/kg, route oral; settings: read-out: Drug excretion
[19] = Drug excretion in rat urine at 100 mg/kg, po; assay type: ADME, organism-based; set-up: dose 100 mg/kg, route oral; settings: read-out: Drug excretion
[20] = Drug excretion in monkey urine at 60 mg/kg, po; assay type: ADME, organism-based, Macaca mulatta; set-up: dose 60 mg/kg, route oral; settings: rhesus monkey, read-out: Drug excretion
[21] = Cmax in human at 100 mg, po by LC-MS/MS analysis; assay type: ADME, organism-based; set-up: dose 100 mg, route oral; settings: in vivo
Outline: (§3)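 Plasma from healthy males after single oral 100 mg [14C] milnacipran hydrochloride, sampled 0.5–120 h. Unchanged drug quantified by validated LC-MS/MS with [2H10] internal standard, C8 column isocratic formic acid/water/methanol; linear 5–2000 ng/mL, LLOQ 5 ng/mL in 25 µL plasma. Non-compartmental analysis; values below LLOQ set to zero; subjects without emesis.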

[22] = Tmax in human at 100 mg, po by LC-MS/MS analysis; assay type: ADME, organism-based; settings: in vivo; outline: as §3
[23] = Tmax in human; assay type: ADME, organism-based; settings: in vivo
[24] = AUC (0 to t) in human at 100 mg, po by LC-MS/MS analysis; assay type: ADME, organism-based; settings: plasma; outline: as §3
[25] = Drug excretion in human urine; assay type: ADME; settings: read-out: Drug excretion
[26] = AUC (0 to infinity) in human at 100 mg, po by LC-MS/MS analysis; assay type: ADME, organism-based; set-up: dose 100 mg, time infinity, route oral; settings: plasma; outline: as §3
[27] = Half life in human at 100 mg, po by LC-MS/MS analysis; assay type: ADME, organism-based; settings: in vivo; outline: as §3
[28] = Drug excretion in human urine treated with [14C]-labeled milnacipran hydrochloride at 100 mg, po up to 96 hrs by LC-SRM analysis; assay type: ADME, organism-based; settings: in vivo
Outline: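 0–96 h urine pool analysed by chiral LC-SRM on Chirobiotic V column, ammonium formate-methanol mobile phase, 1 mL/min, column 20°C. Enantiomer proportion from peak areas corrected by urine standard ratio, multiplied by milnacipran excreted in the pool (% of dose).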

[29] = Half life in human plasma; assay type: ADME, cell-free

SMILES | Cp (Plasma [1]) | Drug excretion [2] | Cp (Plasma [3]) | Cp (Plasma [4]) | Cp (Plasma [5]) | Drug excretion [6] | Cp (Plasma [7]) | Cp (Plasma [8]) | Retention_time [9] | Cp (Plasma [10]) | Drug excretion [11] | Drug excretion [12] | Drug excretion [13] | Drug excretion [14] | Cp (Plasma [15]) | Drug excretion [16] | Drug excretion [17] | Drug excretion [28] | also measured
CCNC(=O)[C@@]1(c2ccccc2)CC1CN (some centres not stated) | < 7.8 ng.Eq/ml | 0.92% | 19.63 ng.Eq/ml | 24.6 ng.Eq/ml | < 7.8 ng.Eq/ml | 1.36% | 23.46 ng.Eq/ml | < 7.8 ng.Eq/ml | 11 min | < 7.8 ng.Eq/ml | 0.06% | 2.06% | 1.26% | 7.73% | 13.67 ng.Eq/ml | 1.35% | 0.73% | – | –
CCN(CC)C(=O)C1(c2ccccc2)CC1CNC(=O)O[C@@H]1O[C@H](C(=O)O)[C@@H](O)[C@H](O)[C@H]1O (some centres not stated) | – | – | – | – | – | – | – | – | – | – | – | – | – | – | – | – | – | – | dose excreted [18]: 1%; dose excreted [19]: 0.1%; dose excreted [20]: 1.6%
CCN(CC)C(=O)[C@]1(c2ccccc2)C[C@@H]1CNC(=O)O[C@@H]1O[C@H](C(=O)O)[C@@H](O)[C@H](O)[C@H]1O | 101.66 ng.Eq/ml | 6.26% | 234.38 ng.Eq/ml | 195.72 ng.Eq/ml | 161.3 ng.Eq/ml | 0.76% | 140.79 ng.Eq/ml | 26.57 ng.Eq/ml | 22 min | 190.14 ng.Eq/ml | Below limit of detection | 2.36% | 2.36% | 17.23% | 50.79 ng.Eq/ml | 5.39% | 0.19% | – | –
CCN(CC)C(=O)[C@@]1(c2ccccc2)C[C@H]1CNC(=O)O[C@@H]1O[C@H](C(=O)O)[C@@H](O)[C@H](O)[C@H]1O | < 7.8 ng.Eq/ml | 0.55% | 17.49 ng.Eq/ml | 16.42 ng.Eq/ml | < 7.8 ng.Eq/ml | 0.28% | < 7.8 ng.Eq/ml | < 7.8 ng.Eq/ml | 24 min | < 7.8 ng.Eq/ml | Below limit of detection | 0.58% | 0.37% | 2.14% | < 7.8 ng.Eq/ml | 0.64% | Below limit of detection | – | –
CCN(CC)C(=O)C1(c2ccccc2)CC1CN (racemic) [MILNACIPRAN] | 83.17 ng.Eq/ml | 15.54% | 214.21 ng.Eq/ml | 208.01 ng.Eq/ml | 156.73 ng.Eq/ml | 5.45% | 186.82 ng.Eq/ml | 33.92 ng.Eq/ml | 35 min | 178.93 ng.Eq/ml | 0.3% | 10.87% | 7.17% | 54.71% | 87.22 ng.Eq/ml | 14.42% | 1.47% | 54.7% | Cmax [21]: 240 ng/mL; Tmax [22]: 3.5 h; Tmax [23]: 2 h; AUC(0-t) [24]: 2340 ng·h/mL; dose excreted [25]: 50%; AUC(0-inf) [26]: 2770 ng·h/mL; half-life [27]: 8.9 h; half-life [29]: 8 h
CCN(CC)C(=O)C1(c2ccccc2)CC1CN (stereo in doubt) [MILNACIPRAN] | – | – | – | – | – | – | – | – | – | – | – | – | – | – | – | – | – | 23.5% | –
CCN(CC)C(=O)[C@@]1(c2ccccc2)C[C@H]1CN [LEVOMILNACIPRAN] | – | – | – | – | – | – | – | – | – | – | – | – | – | – | – | – | – | 31.2% | –
